ChEMBL document CHEMBL3044819, “Structure-activity relationship in the interaction of substituted perinaphthenones with Mycosphaerella fijiensis” (J Agric Food Chem, 2009)
Activity calls are given as the source filed them. The calls are words filed in the database; no cut-off is given here.

Tested on: Pseudocercospora fijiensis
Assay: Antifungal activity against Pseudocercospora fijiensis assessed as inhibition of mycelial growth under 12 hr photoperiod measured after 8 days
Assay type: functional, organism-based
How it was run: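 Microtiter well assay; inoculum adjusted to 2 × 10⁵ mycelial fragments/mL. Plates kept in an incubation chamber 1 m from white fluorescent tubes on a 12 h photoperiod. Mycelial growth was measured after 8 days, which is the logarithmic growth phase. IC₅₀ values were calculated from growth inhibition, with statistical analysis per Lazzaro et al. Benomyl and propiconazole were tested as reference fungicides.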

| SMILES | growth inhibition (GI) |
| --- | --- |
| COC1=Cc2cccc3cccc(c23)C1=O | inactive |
| COc1ccc2cccc3c2c1C=C([N+](=O)[O-])C3=O | Active |
| COc1ccc2c3c(cccc13)C(=O)C=C2 | inactive |
| O=C1C([N+](=O)[O-])=Cc2cccc3cccc1c23 | Active |
| O=C1C(O)=Cc2cccc3cccc1c23 | inactive |
| O=C1C=Cc2cccc3cccc1c23 | Active |
| O=C1C=Cc2ccc(O)c3cccc1c23 | inactive |
| O=C1C=Cc2c(O)ccc3cccc1c23 | inactive |
| COc1ccc2cccc3c2c1C=CC3=O | inactive |
| O=C1C=C(O)c2cccc3cccc1c23 | inactive |
| O=C1C(Br)=Cc2cccc3cccc1c23 | Active |
| O=C1C(Cl)=Cc2cccc3cccc1c23 | Active |
| COC1=CC(=O)c2cccc3cccc1c23 | inactive |
